Peptide text beside a SMILES is read from it. * marks the point of attachment. X8 = C[C@H]1[C@H](C)CC[C@]2(C(=O)O)CC[C@]3(C)C(=CC[C@@H]4[C@@]5(C)CC[C@H](OC(=O)CCc6cn(CC(=O)*)nn6)C(C)(C)[C@@H]5CC[C@]43C)[C@H]12; X7 = C[C@H]1[C@H](C)CC[C@]2(C(=O)OCc3cn(CC(=O)*)nn3)CC[C@]3(C)C(=CC[C@@H]4[C@@]5(C)CC[C@H](O)C(C)(C)[C@@H]5CC[C@]43C)[C@H]12; X6 = CC1(C)CC[C@]2(C(=O)O)CC[C@]3(C)C(=CC[C@@H]4[C@@]5(C)CC[C@H](OC(=O)CCc6cn(CC(=O)*)nn6)C(C)(C)[C@@H]5CC[C@]43C)[C@@H]2C1; βAla = NCCC(=O)O
Columns and labels:
[1] = system: Human immunodeficiency virus 1; assay: Antiviral activity against HIV1 3B infected in human MT2 cells assessed as inhibition of viral p24 antigen production by ELISA; assay type: functional, organism-based; settings: Human immunodeficiency virus 1, 3B
In short: (§1)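 MT-2 cells (1 × 10⁴) infected with 100 TCID₅₀ virus with or without peptides at graded concentrations. Culture supernatants collected on day 4 postinfection; p24 antigen quantified by ELISA. Percent inhibition and EC₅₀ calculated; tested in triplicate, mean ± standard deviation.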

[2] = Cytotoxicity against human MT2 cells after 4 days by XTT assay; assay type: cell-based
In short: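 MT-2 cells (5 × 10⁵/mL) mixed with equal volumes of graded conjugate concentrations and held at 37 °C for 4 days. XTT (1 mg/mL) with 0.02 μM phenazine methosulfate added for 4 h, then A450 read. CC50 calculated from the dose–response.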

[3] = system: Human immunodeficiency virus 1; assay: Antiviral activity against HIV1 BaL infected in human […] cells assessed as inhibition of viral replication; assay type: functional, organism-based; settings: Human immunodeficiency virus 1, BaL; in short: as §1
[4] = Selectivity index, ratio of CC50 for human MT2 cells to EC50 for HIV1 3B infected in human MT2 cells; assay type: toxicity, cell-based; settings: read-out: Ratio CC50/EC50

| Structure (SMILES) | EC50 [1] | CC50 at 96 h [2] | EC50 [3] | selectivity ratio [4] |
| --- | --- | --- | --- | --- |
| CC[C@H](C)[C@H](NC(=O)[C@H](CC(C)C)NC(=O)[C@H](CO)NC(=O)[C@H](Cc1cnc[nH]1)NC(=O)[C@@H](NC(=O)[C@H](CC(C)C)NC(=O)[C@H](CO)NC(=O)[C@@H](NC(=O)[C@H](Cc1ccc(O)cc1)NC(=O)[C@H](CC(N)=O)NC(=O)[C@H](CC(N)=O)NC(=O)CCNC(=O)Cn1cc(CCC(=O)O[C@H]2CC[C@]3(C)[C@H]4CC=C5[C@@H]6CC(C)(C)CC[C@]6(C(=O)O)CC[C@@]5(C)[C@]4(C)CC[C@H]3C2(C)C)nn1)[C@@H](C)O)[C@@H](C)CC)C(=O)N[C@@H](CCC(=O)O)C(=O)N[C@@H](CCC(=O)O)C(=O)N[C@@H](CO)C(=O)N[C@@H](CCC(N)=O)C(=O)N[C@@H](CC(N)=O)C(=O)N[C@@H](CCC(N)=O)C(=O)N[C@@H](CCC(N)=O)C(=O)N[C@@H](CCC(=O)O)C(=O)N[C@@H](CCCCN)C(=O)N[C@@H](CC(N)=O)C(=O)N[C@@H](CCC(=O)O)C(=O)N[C@@H](CCC(N)=O)C(=O)N[C@@H](CCC(=O)O)C(=O)N[C@@H](CC(C)C)C(=O)N[C@@H](CC(C)C)C(N)=O ({X6-βAla}-NNYTSLIHSLIEESQNQQEKNEQELL-NH2) | 94 nM | > 25000 nM | 150 nM | > 266 |
| CC[C@H](C)[C@H](NC(=O)[C@H](CC(C)C)NC(=O)[C@H](CO)NC(=O)[C@H](Cc1cnc[nH]1)NC(=O)[C@@H](NC(=O)[C@H](CC(C)C)NC(=O)[C@H](CO)NC(=O)[C@@H](NC(=O)[C@H](Cc1ccc(O)cc1)NC(=O)[C@H](CC(N)=O)NC(=O)[C@H](CC(N)=O)NC(=O)CCNC(=O)Cn1cc(COC(=O)[C@]23CC[C@@H](C)[C@H](C)[C@H]2C2=CC[C@@H]4[C@@]5(C)CC[C@H](O)C(C)(C)[C@@H]5CC[C@@]4(C)[C@]2(C)CC3)nn1)[C@@H](C)O)[C@@H](C)CC)C(=O)N[C@@H](CCC(=O)O)C(=O)N[C@@H](CCC(=O)O)C(=O)N[C@@H](CO)C(=O)N[C@@H](CCC(N)=O)C(=O)N[C@@H](CC(N)=O)C(=O)N[C@@H](CCC(N)=O)C(=O)N[C@@H](CCC(N)=O)C(=O)N[C@@H](CCC(=O)O)C(=O)N[C@@H](CCCCN)C(=O)N[C@@H](CC(N)=O)C(=O)N[C@@H](CCC(=O)O)C(=O)N[C@@H](CCC(N)=O)C(=O)N[C@@H](CCC(=O)O)C(=O)N[C@@H](CC(C)C)C(=O)N[C@@H](CC(C)C)C(N)=O ({X7-βAla}-NNYTSLIHSLIEESQNQQEKNEQELL-NH2) | 565 nM | > 25000 nM | 288 nM | > 44 |
| CC[C@H](C)[C@H](NC(=O)[C@H](CC(C)C)NC(=O)[C@H](CO)NC(=O)[C@H](Cc1cnc[nH]1)NC(=O)[C@@H](NC(=O)[C@H](CC(C)C)NC(=O)[C@H](CO)NC(=O)[C@@H](NC(=O)[C@H](Cc1ccc(O)cc1)NC(=O)[C@H](CC(N)=O)NC(=O)[C@H](CC(N)=O)NC(=O)CCNC(=O)Cn1cc(CCC(=O)O[C@H]2CC[C@]3(C)[C@H]4CC=C5[C@@H]6[C@@H](C)[C@H](C)CC[C@]6(C(=O)O)CC[C@@]5(C)[C@]4(C)CC[C@H]3C2(C)C)nn1)[C@@H](C)O)[C@@H](C)CC)C(=O)N[C@@H](CCC(=O)O)C(=O)N[C@@H](CCC(=O)O)C(=O)N[C@@H](CO)C(=O)N[C@@H](CCC(N)=O)C(=O)N[C@@H](CC(N)=O)C(=O)N[C@@H](CCC(N)=O)C(=O)N[C@@H](CCC(N)=O)C(=O)N[C@@H](CCC(=O)O)C(=O)N[C@@H](CCCCN)C(=O)N[C@@H](CC(N)=O)C(=O)N[C@@H](CCC(=O)O)C(=O)N[C@@H](CCC(N)=O)C(=O)N[C@@H](CCC(=O)O)C(=O)N[C@@H](CC(C)C)C(=O)N[C@@H](CC(C)C)C(N)=O ({X8-βAla}-NNYTSLIHSLIEESQNQQEKNEQELL-NH2) | 387 nM | > 25000 nM | 113 nM | > 64 |

— ChEMBL document CHEMBL3351900, “Conjugation of a nonspecific antiviral sapogenin with a specific HIV fusion inhibitor: a promising strategy for discovering new antiviral therapeutics” (J Med Chem, 2014)
